This is an account of results in ChEMBL document CHEMBL1123784, “Quantitative structure-activity relationship of triazine-antifolate inhibition of Leishmania dihydrofolate reductase and cell growth” (J Med Chem, 1987).

Test [1] addresses Bifunctional dihydrofolate reductase-thymidylate synthase (Leishmania major, UniProt P07382). The test can be described thus: Inhibition of dihydrofolate reductase (DHFR) from Leishmania major. To be noted: read-out: Log 1/Ki (converted).
In test [2] the test system is Leishmania major. The test can be described thus: Growth inhibition against Leishmania major promastigotes in culture. To be noted: read-out: Log 1/EC50 (converted). The test is classed as functional, organism-based. Put shortly: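 Seeded at 5 × 10⁶ cells/mL with four to six inhibitor concentrations spanning the I50. Coulter-counted daily for 5 days or until out of log phase. EC50 = concentration halving growth rate versus drug-free medium, from log dose vs percent growth plot.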

Bifunctional dihydrofolate reductase-thymidylate synthase, sequence (P07382 whole entry): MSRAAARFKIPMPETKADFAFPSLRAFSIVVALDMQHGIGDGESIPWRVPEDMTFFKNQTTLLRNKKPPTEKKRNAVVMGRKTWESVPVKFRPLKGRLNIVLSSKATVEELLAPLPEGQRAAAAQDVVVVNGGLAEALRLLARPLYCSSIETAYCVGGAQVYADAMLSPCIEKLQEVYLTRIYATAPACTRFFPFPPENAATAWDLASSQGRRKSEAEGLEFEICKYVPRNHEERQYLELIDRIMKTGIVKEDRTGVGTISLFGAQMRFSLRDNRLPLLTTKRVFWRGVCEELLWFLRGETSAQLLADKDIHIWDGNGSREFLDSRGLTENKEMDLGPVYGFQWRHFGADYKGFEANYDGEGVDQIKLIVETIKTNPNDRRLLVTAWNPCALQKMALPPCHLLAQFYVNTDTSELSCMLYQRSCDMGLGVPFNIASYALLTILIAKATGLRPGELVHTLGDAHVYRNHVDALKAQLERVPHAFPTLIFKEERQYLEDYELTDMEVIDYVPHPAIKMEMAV

For `CCCCCCCCCCCOc1cccc(N2C(N)=NC(N)=NC2(C)C)c1`, the Ki in test [1] was 977 nM.

As to `CC1(C)N=C(N)N=C(N)N1c1cccc(C(N)=O)c1`, the Ki in test [1] was 117000 nM.

In the case of `CC1(C)N=C(N)N=C(N)N1c1cccc(C(F)(F)F)c1`, the Ki in test [1] was 2190 nM.

For `CCCCCCCCCOc1cccc(N2C(N)=NC(N)=NC2(C)C)c1`, in test [1], the Ki was 302 nM.

As for `CC1(C)N=C(N)N=C(N)N1c1cccc(CNc2cc(C(N)=O)cc(C(N)=O)c2)c1`, the EC50 in test [2] is 501000 nM. The Ki in test [1] was 513 nM.

With `CC1(C)N=C(N)N=C(N)N1c1cccc(OCC23CC4CC(CC(C4)C2)C3)c1`, the Ki in test [1] was 3090 nM.

On to `CC1(C)N=C(N)N=C(N)N1c1cccc(COc2cccc3ccccc23)c1`, for which, in test [2], the EC50 is 51300 nM. Further, in test [1], the Ki is 39.8 nM.

As for `CC1(C)N=C(N)N=C(N)N1c1cccc(SCc2ccc(Cl)cc2)c1`, in test [2], the EC50 is 60300 nM. Further, the Ki in test [1] was 110 nM.

As to `CCCCCCOc1cccc(N2C(N)=NC(N)=NC2(C)C)c1`, the Ki in test [1] is 3980 nM.

On to `CC(=O)c1cccc(N2C(N)=NC(N)=NC2(C)C)c1`, for which the Ki in test [1] was 39800 nM.

Turning to `CC1(C)N=C(N)N=C(N)N1c1cccc(OCCOc2cccc(C(F)(F)F)c2)c1`, the EC50 in test [2] was 126000 nM. Also, the Ki in test [1] is 251 nM.

For the molecule `CC(C)(C)c1cccc(N2C(N)=NC(N)=NC2(C)C)c1`, in test [1], the Ki is 5750 nM.

Turning to `CCOc1cccc(N2C(N)=NC(N)=NC2(C)C)c1`, the Ki in test [1] was 38000 nM.

On to `CC1(C)N=C(N)N=C(N)N1c1cccc(C[Se]c2ccccc2)c1`, for which the Ki in test [1] was 275 nM.

For `CCCCCc1ccc(OCc2cccc(N3C(N)=NC(N)=NC3(C)C)c2)cc1`, the Ki in test [1] was 339 nM.

With `CCc1cccc(OCc2cccc(N3C(N)=NC(N)=NC3(C)C)c2)c1`, the Ki in test [1] is 126 nM.

In the case of `CC1(C)N=C(N)N=C(N)N1c1cccc(SCc2ccccc2)c1`, the Ki in test [1] was 224 nM.

Regarding `CC(=O)Nc1cccc(OCc2cccc(N3C(N)=NC(N)=NC3(C)C)c2)c1`, the Ki in test [1] is 75.9 nM.

As to `CC1(C)N=C(N)N=C(N)N1c1cccc(CNc2ccc(Cl)cc2)c1`, the EC50 in test [2] was 263000 nM. Moreover, in test [1], the Ki was 661 nM.

On to `CC1(C)N=C(N)N=C(N)N1c1cccc(CSc2ccccc2)c1`, for which the Ki in test [1] was 407 nM.

As for `CC1(C)N=C(N)N=C(N)N1c1cccc(OCc2ccccc2)c1`, in test [1], the Ki was 1910 nM.

`CC1(C)N=C(N)N=C(N)N1c1cccc(COc2cccc(-c3ccccc3)c2)c1`: the EC50 in test [2] is 22900 nM. Also, the Ki in test [1] is 17 nM.

As for `CC1(C)N=C(N)N=C(N)N1c1cccc(CNc2ccc(S(N)(=O)=O)cc2)c1`, in test [1], the Ki was 759 nM.

Regarding `CCCCCCCCCCCCCCOc1cccc(N2C(N)=NC(N)=NC2(C)C)c1`, the Ki in test [1] is 5890 nM.

Regarding `CCOC(=O)c1cccc(N2C(N)=NC(N)=NC2(C)C)c1`, the Ki in test [1] was 112000 nM.

As for `CC1(C)N=C(N)N=C(N)N1c1cccc([N+](=O)[O-])c1`, the Ki in test [1] was 10000 nM.

For `CC1(C)N=C(N)N=C(N)N1c1cccc(OCCCCOc2cccc(C(F)(F)F)c2)c1`, in test [1], the Ki is 75.9 nM.

`CC1(C)N=C(N)N=C(N)N1c1cccc(Cl)c1`: the Ki in test [1] was 1200 nM.

Consider `COc1cccc(N2C(N)=NC(N)=NC2(C)C)c1`, for which the Ki in test [1] was 22900 nM.

For `CC1(C)N=C(N)N=C(N)N1c1cccc(COc2cccc(Cl)c2)c1`, the Ki in test [1] is 224 nM.

Turning to `CC1(C)N=C(N)N=C(N)N1c1cccc(C(O)c2ccccc2)c1` (stereo not drawn), the Ki in test [1] was 42700 nM.

For the molecule `CC1(C)N=C(N)N=C(N)N1c1cccc(C#N)c1`, the Ki in test [1] was 6030 nM.

With `CC1(C)N=C(N)N=C(N)N1c1cccc(COc2cccc(C#N)c2)c1`, the Ki in test [1] was 178 nM.

With `CC1(C)N=C(N)N=C(N)N1c1cccc(O)c1`, the Ki in test [1] is 53700 nM.

As to `CC1(C)N=C(N)N=C(N)N1c1cccc(COc2cccc(CO)c2)c1`, the Ki in test [1] was 646 nM.

For the molecule `COc1cccc(OCc2cccc(N3C(N)=NC(N)=NC3(C)C)c2)c1`, the EC50 in test [2] is 309000 nM. For the same molecule, in test [1], the Ki is 151 nM.

For the molecule `CC1(C)N=C(N)N=C(N)N1c1cccc(S(N)(=O)=O)c1`, the Ki in test [1] was 363000 nM.

As for `CCCCCCCCCCCCc1cccc(N2C(N)=NC(N)=NC2(C)C)c1`, the EC50 in test [2] was 7940 nM. Besides, the Ki in test [1] was 72.4 nM.

Take `CN(Cc1cnc2nc(N)nc(N)c2n1)c1ccc(C(=O)N[C@@H](CCC(=O)O)C(=O)O)cc1` [METHOTREXATE]: the EC50 in test [2] is 1000 nM.

Take `CC1(C)N=C(N)N=C(N)N1c1ccccc1`: the Ki in test [1] is 12600 nM.

On to `CCCCCCCCCc1cccc(N2C(N)=NC(N)=NC2(C)C)c1`, for which the EC50 in test [2] was 8510 nM. For the same molecule, the Ki in test [1] was 20.9 nM.

Turning to `CC1(C)N=C(N)N=C(N)N1c1cccc(COc2cc(Cl)c(Cl)cc2Cl)c1`, in test [2], the EC50 is 25100 nM. In addition, in test [1], the Ki is 69.2 nM.

`CC1(C)N=C(N)N=C(N)N1c1cccc(COc2cccc(NC(N)=O)c2)c1`: the Ki in test [1] was 91.2 nM.

On to `Cc1cccc(OCc2cccc(N3C(N)=NC(N)=NC3(C)C)c2)c1`, for which the EC50 in test [2] is 219000 nM. Besides, the Ki in test [1] is 427 nM.

Regarding `CC(C)c1cccc(OCc2cccc(N3C(N)=NC(N)=NC3(C)C)c2)c1`, in test [2], the EC50 was 57500 nM. For the same molecule, the Ki in test [1] was 174 nM.

With `CCc1cccc(N2C(N)=NC(N)=NC2(C)C)c1`, the Ki in test [1] was 1950 nM.
